In ChEMBL document CHEMBL5108029, “SILAC-based chemoproteomics reveals a neoligan analogue as an anti-inflammatory agent targeting IRGM to ameliorate cytokine storm” (Eur J Med Chem, 2022):
The source made the active and inactive calls. No cut-off for these calls is given here.

Key:
CD4+ve Th [1] = assay: Cytotoxicity against C57BL/6 mouse CD4+ T-lymphocytes at 500 nM measured upto 48 hrs; type: toxicity, cell-based; conditions: 0.5 µM
CD4+ve Th [2] = assay: Inhibition of cytokine storm in ConA/1L-12-stimulated C57BL/6 mouse CD4+ T-lymphocytes assessed as reduction in Th2 cell differentiation by measuring proportion of CD4+IL4-positive cells at 500 nM incubated for 48 hrs by flow cytometry (reference value: 67.6%); type: functional; set-up: scale not given: the % may be the effect or the level left
Procedure, shortened: (§1)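 Splenocytes from C57BL/6 mice after erythrocyte lysis, filtration and counting. Cultured in complete medium with ConA and IL-2 under Th1, Th2 or Th17 differentiation conditions with compound for 48 h. Then PMA, ionomycin and GolgiStop (1:1000) for 4 h. CD4 and intracellular cytokines stained and read by flow cytometry.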

CD4+ve Th [3] = assay: Inhibition of cytokine storm in ConA/1L-12-stimulated C57BL/6 mouse CD4+ T-lymphocytes assessed as reduction in Th1 cell differentiation by measuring proportion of CD4+IFNgamma-negative cells at 500 nM incubated for 48 hrs by flow cytometry (reference value: 31%); type: functional; set-up: scale not given: the % may be the effect or the level left; procedure, shortened: as §1
RAW264.7 [4] = assay: Anti-inflammatory activity against LPS-stimulated mouse RAW264.7 cells assessed as reduction in TNF-alpha expression of M1 macrophages at 100 to 500 nM incubated for 48 hrs in presence of LPS by flow cytometry; type: functional, cell-based; conditions: dose 100-500 nM
Procedure, shortened: (§2)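 RAW 264.7 cells in DMEM with 10% heat-inactivated FBS at 37 °C, 5% CO2, subcultured at 70–80% confluence. Seeded at 1 × 10^6 cells/mL in medium with 1 μg/mL LPS, with compound at final 100 nM or 500 nM. After 48 h, M1 differentiation and TNF-α are read by flow cytometry.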

CD4+ve Th [5] = assay: Inhibition of cytokine storm in ConA/1L-12-stimulated C57BL/6 mouse CD4+ T-lymphocytes assessed as reduction in Th2 cell differentiation by measuring proportion of CD4+IL4-negative cells at 500 nM incubated for 48 hrs by flow cytometry (reference value: 32.4%); type: functional; set-up: scale not given: the % may be the effect or the level left; procedure, shortened: as §1
RAW264.7 [6] = assay: Anti-inflammatory activity against LPS-stimulated mouse RAW264.7 cells assessed as reduction in M1 polarization of macrophages at 100 to 500 nM incubated for 48 hrs in presence of LPS by flow cytometry; type: functional, cell-based; conditions: dose 100-500 nM; procedure, shortened: as §2
CD4+ve Th [7] = assay: Inhibition of cytokine storm in ConA/1L-12-stimulated C57BL/6 mouse CD4+ T-lymphocytes assessed as reduction in Th17 cell differentiation by measuring proportion of CD4+IL17A-positive cells at 500 nM incubated for 48 hrs by flow cytometry (reference value: 68.4%); type: functional; set-up: scale not given: the % may be the effect or the level left; procedure, shortened: as §1
CD4+ve Th [8] = assay: Inhibition of cytokine storm in ConA/1L-12-stimulated C57BL/6 mouse CD4+ T-lymphocytes assessed as reduction in Th1 cell differentiation by measuring proportion of CD4+IFNgamma-positive cells at 500 nM incubated for 48 hrs by flow cytometry (reference value: 69%); type: functional; set-up: scale not given: the % may be the effect or the level left; procedure, shortened: as §1
CD4+ve Th [9] = assay: Inhibition of cytokine storm in ConA/1L-12-stimulated C57BL/6 mouse CD4+ T-lymphocytes assessed as reduction in Th17 cell differentiation by measuring proportion of CD4+IL17A-negative cells at 500 nM incubated for 48 hrs by flow cytometry (reference value: 31.6%); type: functional; set-up: scale not given: the % may be the effect or the level left; procedure, shortened: as §1
[10] = Inhibition of cytokine storm in CLP-induced sepsis C57BL/6J mouse model assessed as disruption of Th1 and Th2 cells imbalance by measuring CD4+IL4-negative cells at 100 mg/kg by flow cytometry (reference value: 95.3%); type: functional; set-up: scale not given: the % may be the effect or the level left
Mus musculus [11] = assay: Anti-inflammatory activity against CLP-induced sepsis C57BL/6J mouse model assessed as proportion of Foxp3-positive Treg cells at 100 mg/kg by flow cytometry (reference value: 2.08%); type: functional
Mus musculus [12] = assay: Anti-inflammatory activity against CLP-induced sepsis C57BL/6J mouse model assessed as proportion of Tr1 cells producing IL-10 at 100 mg/kg by flow cytometry (reference value: 24.5%); type: functional
Mus musculus [13] = assay: Anti-inflammatory activity against CLP-induced sepsis C57BL/6J mouse model assessed as reduction in edema and hepatocyte necrosis at 100 mg/kg by Hematoxylin and eosin staining based analysis; type: functional, organism-based
Procedure, shortened: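 Liver tissue from CLP-septic C57BL/6J male mice (8–10 wk), stained with H&E and examined for edema and hepatocyte necrosis.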

[14] = molecular target: T1, Immunity-related GTPase family M protein 1 (Mus musculus) (UniProt Q60766); assay: Binding affinity to IRGM in LPS-stimulated mouse RAW264.7 cells by competitive pull down based immunoblot analysis; type: cell-based; conditions: dose 10-100 µM, DDE = dose-dependent effect
T1 sequence (whole entry): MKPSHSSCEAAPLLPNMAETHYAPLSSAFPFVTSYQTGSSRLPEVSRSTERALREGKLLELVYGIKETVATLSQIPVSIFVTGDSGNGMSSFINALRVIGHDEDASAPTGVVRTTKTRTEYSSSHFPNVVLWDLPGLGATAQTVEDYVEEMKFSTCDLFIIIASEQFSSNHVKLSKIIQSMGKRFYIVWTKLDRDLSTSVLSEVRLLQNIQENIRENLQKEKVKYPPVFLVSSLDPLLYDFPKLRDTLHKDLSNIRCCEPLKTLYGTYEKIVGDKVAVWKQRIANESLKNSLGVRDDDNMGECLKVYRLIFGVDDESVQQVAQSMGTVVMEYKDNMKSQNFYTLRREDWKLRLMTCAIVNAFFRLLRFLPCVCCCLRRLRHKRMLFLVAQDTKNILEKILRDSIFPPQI
Procedure, shortened: (§3)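 Lysates of LPS-polarized (1 μg/mL, 48 h) RAW 264.7 cells at 2 mg/mL, incubated 3 h at room temperature with 100 μM probe 10 plus competitor at 10–100 μM. Then UV 365 nm crosslinking, click with biotin-azide, streptavidin pull-down, and immunoblotting for IRGM.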

[15] = molecular target: T1, Immunity-related GTPase family M protein 1 (Mus musculus); assay: Binding affinity to IRGM in LPS-stimulated mouse RAW264.7 cells at 100 uM preincubated with LPS for 48 hrs followed by incubation with compound for 3 hrs by immunoblot analysis; type: cell-based; procedure, shortened: as §3
[16] = Inhibition of cytokine storm in CLP-induced sepsis C57BL/6J mouse model assessed as disruption of Th1 and Th2 cells imbalance by measuring CD4+IFNgamma-positive cells at 100 mg/kg by flow cytometry (reference value: 73.7%); type: functional; set-up: scale not given: the % may be the effect or the level left
[17] = molecular target: T1, Immunity-related GTPase family M protein 1 (Mus musculus); assay: Binding affinity to IRGM in LPS-stimulated mouse RAW264.7 cells at 100 uM preincubated with LPS for 48 hrs followed by incubation with compound for 3 hrs by SILAC-pull down based analysis; type: cell-based
Procedure, shortened: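 RAW 264.7 cells were SILAC heavy- or light-labeled and polarized with 1 μg/mL LPS for 48 h. Lysates at 2 mg/mL in PBS: heavy with probe 10 (100 μM), light with 100 μM competitor, 3 h at room temperature. Then 365 nm UV at 4 °C and click with biotin-azide (final 500 μM) and Cu+ (final 1 mM) for 3 h. Acetone precipitation, streptavidin bead capture, SDS-PAGE and MS; Heavy/Light ratios by MaxQuant.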

RAW264.7 [18] = assay: Anti-inflammatory activity against LPS-stimulated mouse RAW264.7 cells assessed as proportion of polarized M1 macrophages at 500 nM incubated for 48 hrs in presence of LPS by flow cytometry (reference value: 90.3%); type: functional; procedure, shortened: as §2
RAW264.7 [19] = assay: Anti-inflammatory activity against LPS-stimulated mouse RAW264.7 cells assessed as TNF-alpha expression of M1 macrophages at 100 nM incubated for 48 hrs in presence of LPS by flow cytometry (reference value: 82.1%); type: functional; procedure, shortened: as §2
[20] = Inhibition of cytokine storm in CLP-induced sepsis C57BL/6J mouse model assessed as reduction in Th17 cell differentiation by measuring CD4+IL17A-negative cells at 100 mg/kg by flow cytometry (reference value: 50.2%); type: functional; set-up: scale not given: the % may be the effect or the level left
[21] = molecular target: T2, Immunity-related GTPase family M protein (Homo sapiens) (UniProt A1A4Y4); assay: Binding affinity to IRGM (unknown origin) by gene ontology analysis
T2 sequence (whole entry): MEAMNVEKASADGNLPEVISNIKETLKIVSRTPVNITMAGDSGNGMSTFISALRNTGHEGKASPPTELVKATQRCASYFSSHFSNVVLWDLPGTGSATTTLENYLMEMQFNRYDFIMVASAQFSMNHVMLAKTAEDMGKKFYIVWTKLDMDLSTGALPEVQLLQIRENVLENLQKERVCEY

RAW264.7 [22] = assay: Anti-inflammatory activity against LPS-stimulated mouse RAW264.7 cells assessed as proportion of polarized M1 macrophages at 100 nM incubated for 48 hrs in presence of LPS by flow cytometry (reference value: 90.3%); type: functional; procedure, shortened: as §2
[23] = molecular target: T2, Immunity-related GTPase family M protein (Homo sapiens); assay: Binding affinity to IRGM (unknown origin) assessed as protection of protein from temperature-dependent denaturation at 100 uM by CETSA analysis
[24] = Inhibition of cytokine storm in CLP-induced sepsis C57BL/6J mouse model assessed as disruption of Th1 and Th2 cells imbalance by measuring CD4+IL4-positive cells at 100 mg/kg by flow cytometry (reference value: 4.69%); type: functional; set-up: scale not given: the % may be the effect or the level left
[25] = molecular target: T2, Immunity-related GTPase family M protein (Homo sapiens); assay: Binding affinity to IRGM (unknown origin) assessed as protection of protein from pronase proteolysis by DARTS analysis; conditions: dose 1-100 µM, DDE = dose-dependent effect
Procedure, shortened: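 DARTS: samples treated with compound at 1–100 μM, then digested with pronase; IRGM detected by immunoblot.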

RAW264.7 [26] = assay: Anti-inflammatory activity against LPS-stimulated mouse RAW264.7 cells assessed as TNF-alpha expression of M1 macrophages at 500 nM incubated for 48 hrs in presence of LPS by flow cytometry (reference value: 82.1%); type: functional; procedure, shortened: as §2
[27] = Inhibition of cytokine storm in CLP-induced sepsis C57BL/6J mouse model assessed as reduction in Th17 cell differentiation by measuring CD4+IL17A-positive cells at 100 mg/kg by flow cytometry (reference value: 49.8%); type: functional; set-up: scale not given: the % may be the effect or the level left
[28] = Inhibition of cytokine storm in CLP-induced sepsis C57BL/6J mouse model assessed as disruption of Th1 and Th2 cells imbalance by measuring CD4+IFNgamma-negative cells at 100 mg/kg by flow cytometry (reference value: 26.3%); type: functional; set-up: scale not given: the % may be the effect or the level left
Mus musculus [29] = assay: Anti-inflammatory activity against CLP-induced sepsis C57BL/6J mouse model assessed as proportion of neutrophils at 100 mg/kg by flow cytometry (reference value: 6.6%); type: functional
Mus musculus [30] = assay: Anti-inflammatory activity against CLP-induced sepsis C57BL/6J mouse model assessed as proportion of M1 macrophages at 100 mg/kg by flow cytometry (reference value: 98.4%); type: functional

## C=CCOc1cccc(OC/C=C/c2ccc(OC)c(OC)c2)c1
CD4+ve Th [1]
  Activity: Non-Toxic
CD4+ve Th [2]
  Activity: 14.8%
CD4+ve Th [3]
  Activity: 74.4%
RAW264.7 [4]
  Activity: Active
CD4+ve Th [5]
  Activity: 85.2%
RAW264.7 [6]
  Activity: Active
CD4+ve Th [7]
  Activity: 23.9%
CD4+ve Th [8]
  Activity: 25.6%
CD4+ve Th [9]
  Activity: 76.1%

## COc1ccc(/C=C/COc2cccc(O)c2)cc1OC
CD4+ve Th [1]
  Activity: Non-Toxic
CD4+ve Th [2]
  Activity: 24%
CD4+ve Th [3]
  Activity: 74.9%
RAW264.7 [4]
  Activity: Active
CD4+ve Th [5]
  Activity: 76%
CD4+ve Th [7]
  Activity: 25.9%
CD4+ve Th [8]
  Activity: 25.1%
CD4+ve Th [9]
  Activity: 74.1%

## C=CCc1cc2c(cc1O)O[C@H](c1ccc(OC)c(OC)c1)[C@H]2C
[10]
  Activity: 98.5%
CD4+ve Th [1]
  Activity: Non-Toxic
CD4+ve Th [2]
  Activity: 35.1%
CD4+ve Th [3]
  Activity: 57.2%
Mus musculus [11]
  Activity: 0.53%
RAW264.7 [4]
  Activity: Active
Mus musculus [12]
  Activity: 11.2%
CD4+ve Th [5]
  Activity: 64.9%
RAW264.7 [6]
  Activity: Active
Mus musculus [13]
  Activity: Active
[14]
  Activity: Dde
[15]
  Activity: Active
[16]
  Activity: 11.3%
CD4+ve Th [7]
  Activity: 42.3%
[17]
  Activity: Active
RAW264.7 [18]
  Activity: 83.2%
RAW264.7 [19]
  Activity: 19.5%
[20]
  Activity: 82.5%
CD4+ve Th [8]
  Activity: 42.8%
[21]
  Activity: Active
RAW264.7 [22]
  Activity: 82.9%
[23]
  Activity: Active
[24]
  Activity: 1.53%
[25]
  Activity: Dde
RAW264.7 [26]
  Activity: 22.8%
[27]
  Activity: 17.5%
CD4+ve Th [9]
  Activity: 57.7%
[28]
  Activity: 88.7%
Mus musculus [29]
  Activity: 1.09%
Mus musculus [30]
  Activity: 71.3%
